Data taken from ChEMBL document CHEMBL3862015, “Synthesis and biological evaluation of furocoumarin derivatives on melanin synthesis in murine B16 cells for the treatment of vitiligo” (2016).
The source made the active and inactive calls. No cut-off for these calls is given here.

What was measured:
[1] = test system: B16-F10; assay: Induction of melanin synthesis in mouse B16F10 cells at 50 uM after 48 hrs by spectrophotometric analysis relative to control; format: functional
Outline: (§1)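 B16F10 cells in DMEM with 10% heat-inactivated FBS, penicillin/streptomycin, 37 °C, 5% CO2; 5 × 10^5 cells per well, allowed 24 h, then fresh medium with compound for 48 h. Cells washed in cold PBS, lysed in RIPA on ice 40 min, spun 10,000g 20 min; pellet dissolved in 1 M NaOH, 60 °C 2 h, A405, normalised to protein. Three experiments in duplicate.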

[2] = test system: B16-F10; assay: Induction of melanin synthesis in mouse B16F10 cells at 50 uM after 48 hrs by spectrophotometric analysis relative to 8-MOP; format: functional; outline: as §1

Structure (SMILES)	Activity [1]	fold change (FC) [2]
Cc1cc(=O)oc2cc3oc4c(c3cc12)CCCC4	Active	–
Cc1cc(=O)oc2cc3occ(-c4ccccc4)c3cc12	Active	–
Cc1coc2cc3oc(=O)cc(C)c3cc12	Active	–
O=c1ccc2cc3c(-c4ccccc4)coc3cc2o1	Active	–
O=c1ccc2cc3c4c(oc3cc2o1)CCCC4	Active	–
COc1c2occc2cc2ccc(=O)oc12 [METHOXSALEN]	114.5%	–
O=c1ccc2ccc3occc3c2o1	Active	–
Cc1oc2ccc3ccc(=O)oc3c2c1C	Active	–
Cc1oc2ccc3c(C)cc(=O)oc3c2c1C	Active	–
Cc1ccc(C(=O)OCc2cc(=O)oc3cc4oc5ccccc5c4cc23)cc1	313.1%	3
O=c1ccc2ccc3oc4c(c3c2o1)CCCC4	Active	–
O=Cc1cc(=O)oc2cc3oc4ccccc4c3cc12	Active	–
Cc1ccccc1/N=C/c1cc(=O)oc2cc3oc4ccccc4c3cc12	350.5%	3
Cc1oc2cc3oc(=O)cc(C)c3cc2c1C	Active	–
O=c1cc(CO)c2cc3c(cc2o1)oc1ccccc13	Active	–
O=c1ccc2cc3ccoc3cc2o1	Active	–
Cc1oc2cc3oc(=O)ccc3cc2c1C	Active	–
Cc1cc(=O)oc2c1ccc1occ(C)c12	Active	–
Cc1cc(=O)oc2c1ccc1occc12	Active	–
Cc1coc2ccc3ccc(=O)oc3c12	Active	–
Cc1coc2cc3oc(=O)ccc3cc12	Active	–
